Assays:
GSC-like CD133+ cells = assay: Organotypic tumor explants: FACS analysis of CD133+ cells; format: cell-based, human; conditions: RO4929097 alone; n=5
Notch pathway components = format: in vivo, human; conditions: enhancing tissue compared to areas of intact BBB, after 7 days
Method in brief: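 After 7 days of daily test compound (last dose 2–3 h pre-resection), tumor was sampled separately from contrast-enhancing and non-enhancing regions, defined by intraoperative MRI. Notch pathway transcripts were quantified by real-time PCR, normalized to 18S (n=6). Mean±SEM; unpaired Student's t-tests.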

Hes1 = conditions: cited from earlier work
[1] = tested on: NICD-expressing vascular structures; assay: NICD/CD31 immunohistochemistry of tumor blood vessels; format: in vivo, human
[2] = tested on: Notch intracellular domain (NICD); assay: NICD immunohistochemistry of tumor cells in matched glioblastoma tissue; format: in vivo, human; conditions: after presurgical 7-day treatment; before 21.9 ± 5.4 %; n=6
Method in brief: (§1)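 Tumor sections taken before and after 7 days of daily test compound were immunostained; the last dose was given 2–3 h before resection. NICD used an anti-NICD antibody. At least 1,000 cells counted per marker, with morphometry by image analysis. Ki-67 values were also grouped by patient survival (n=7). Mean±SEM; unpaired Student's t-tests.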

[3] = format: in vivo, human
[4] = tested on: tumor blood perfusion and vascular permeability; assay: DCE-perfusion MRI before and after 7 days of RO4929097; format: in vivo, human; conditions: after 7 days of RO4929097
Method in brief: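 Dynamic contrast-enhanced perfusion MRI in glioma patients before and after 7 days of daily test compound given before resection. Read-outs were relative fractional plasma volume (Vp) for blood perfusion and volume transfer coefficient between plasma and extravascular extracellular space (K^trans) for vascular permeability. Values given as mean±SEM; significance by unpaired Student's t-test.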

[5] = Plasma pharmacokinetics of RO4929097; format: in vivo, human; conditions: 10, 15, 20 mg, with temozolomide 75mg/m2
Method in brief: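 Daily test compound at 10, 15 or 20 mg, combined with temozolomide 75 mg/m² and 150 mg/m². Plasma levels measured by HPLC-MS/MS. […] Reported as mean ±SD.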

glioblastoma explants [6] = assay: Organotypic tumor explants: Ki-67 immunofluorescent staining; format: cell-based, human; conditions: RO4929097 1 µM, 10 days in vitro; n=4
Method in brief: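 Fresh tumor tissue from patients resected on study was grown as 3-D organotypic explants. Established explants were treated with the test compound alone. Proliferation was read by Ki-67 immunofluorescent staining and counting of Ki-67+ nuclei before and after treatment (n=4). Mean±SEM; unpaired Student's t-test.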

[7] = Phase I 3+3 dose escalation of RO4929097 with RT and temozolomide: toxicity; format: in vivo, human
glioblastoma explants [8] = assay: Organotypic tumor explants: CellTiter Glo Luminescent Assay; format: cell-based, human; conditions: triple combination RT+temozolomide+RO4929097; n=5
[9] = tested on: tumor cells proliferation (Ki-67); assay: Ki-67 immunohistochemistry of matched pre- and post-treatment tumor tissue; format: in vivo, human
Method in brief: as §1

[10] = tested on: Notch gene targets, angiogenesis and mesenchymal genes; assay: RNA-Ampliseq gene expression profiling of matched and recurrent tumors; format: in vivo, human
Method in brief: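 RNA sequencing on FFPE tumor tissue. Samples were matched archival pre-treatment tissue and tissue resected after the initial 7 days of daily test compound. A further set was recurrent tumors resected at repeat surgery from patients kept on the test compound (with temozolomide) until the day of surgery (n=7).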

[11] = after RO4929097, survival cut-off 14 months
[12] = second surgery after prolonged course (mean 181 days)

CC(C)(C(=O)NCC(F)(F)C(F)(F)F)C(=O)N[C@@H]1C(=O)Nc2ccccc2-c2ccccc21 [RO4929097]
proportion of CD133+ cells in explants (GSC-like CD133+ cells): significant decrease | Hes1 mRNA levels (Notch pathway components): remained unchanged | mRNA of Notch receptors (Notch 2, 3 and 4) (Notch pathway components): significant upregulation | mRNA of downstream effector Hes5 (Notch pathway components): suppression | mRNA of DLL1, DLL3 and Jag2 ligands (Notch pathway components; n=6): significant downregulation | concentration from which target genes (e.g. Hes1) are reduced dose-dependently (Hes1): ≥ 0.1 µM | microvascular density ([1]; Pre vs Post vs PostPP): no significant change | NICD expression on vascular structures, better survival group [1, 11]: 22.5 ± 5.0% | NICD expression on vascular structures, poor survival group [1, 11]: 43.8 ± 9.0% | NICD-expressing vascular structures (Post) ([1]; at 7 days of RO4929097, Pre 67.6 ± 5.2 %, percent of total blood vessels): 30.0 ± 9.0% | NICD-expressing vascular structures (PostPP) ([1]; at recurrence after prolonged treatment, Pre 67.6 ± 5.2 %): 24.2 ± 5.2% | NICD-positive tumor cells after treatment [2]: 5.1 ± 1.3% | tumor drug level, enhancing tissue ([3]; after 7 days of RO4929097, at surgery, disrupted BBB, mean ± SEM): 0.73 ± 0.13 µM | tumor drug level, non-enhancing tissue ([3]; after 7 days of RO4929097, at surgery, intact BBB, mean ± SEM): 0.33 ± 0.04 µM | drug level in non-enhancing tumor tissue, specimen M09 ([3]; repeat surgery, prolonged RO4929097 use, single specimen): ~ 1.3 µM | tumor drug concentration, enhancing areas [3, 12]: 0.77 ± 0.19 µM | tumor drug concentration, non-enhancing areas [3, 12]: 0.71 ± 0.24 µM | average tissue drug level, favorable survival group ([3]; tumor tissue, survival cut-off 14 months): 0.15 ± 0.03 µM | average tissue drug level, poor survival group ([3]; tumor tissue, survival cut-off 14 months, p=0.36 vs favorable): 0.19 ± 0.05 µM | mean K^trans after treatment ([4]; baseline 0.05± 0.01): 0.03 ± 0.01 min⁻¹ | mean Vp ratio after drug exposure ([4]; baseline 9.34± 2.4, p<0.05, 8 patients): 3.92± 0.9 | mean Cmax and AUC24 for the initial dose [5]: increased as the dose was escalated | proliferation (Ki-67 quantification) in explants (glioblastoma explants [6]): significant decrease in proliferation | QTc prolongation [7]: no significant QTc prolongation | treatment-related deaths [7]: no treatment-related deaths | recommended phase 2 dose (RP2D) ([7]; daily): 20 mg | decrease in tumor cell viability compared to control untreated explants (glioblastoma explants [8]): ~60% | Ki-67, poor survival group ([9]; after 7 days of RO4929097, baseline 15.0 ± 2.3 %): 20.4 ± 2.2% | Ki-67, favorable survival subgroup ([9]; after 7 days of RO4929097, baseline 37.3 ± 10.7 %): 8.5 ± 3.2% | Ki-67 proliferation marker after treatment ([9]; after 7 days of RO treatment, before 27.7 ± 7.3 %, n=7): 13.6 ± 3.1% | mesenchymal-associated genes C/EBPB and STAT3 ([10]; after presurgical 7-day RO4929097 treatment phase): downregulated | expression of primary Notch gene targets Hes5, Hey1 and Hey2 ([10]; mostly recurrence group with prolonged therapy, not statistically significant): trend towards downregulation | angiogenesis markers PECAM (CD31), angiopoetins and VEGFA ([10]; recurrent tumors under prolonged RO4929097 therapy): upregulation
